# Measurements from paper PMC7684765 (Journal of medicinal chemistry, 2020).
# “Also recorded” adds a separate entry of the source. Like-named read-outs stand apart in the source and are kept apart here.
# Assays:
# [1] = tested on: PTZ-induced seizures in zebrafish larvae; details: 20 μM; cited from earlier work
# [2] = tested on: 6 Hz 32 mA mouse seizure model; details: 6 Hz 32 mA mouse model, at 15 min; cited from earlier work
# [3] = tested on: 6 Hz 44 mA mouse seizure model; details: cited from earlier work
# [4] = tested on: ATP levels in HT-22 cells; details: 5 μM; cited from earlier work
# [5] = two hours; cited from earlier work
# zebrafish = details: cited from earlier work
# HT-22 neuronal cells = assay: HT-22 cell toxicity study; format: cell-based; details: up to 50 μM
# How it was run: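 HT-22 neuronal cells were grown in high-glucose DMEM with 10% FBS and 1% antibiotic-antimycotic at 37 °C and 5% CO2. Cells were seeded at 2000 per well. After 12 h, serially diluted test compound was added for 48 h. […] Readings were background-subtracted and normalized to control wells.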
# [6] = tested on: 6 Hz 32 mA mouse seizure model; assay: 6 Hz 32 mA mouse seizure test; format: in vivo; details: ip
# [7] = tested on: 6 Hz 44 mA mouse seizure model; assay: 6 Hz 44 mA mouse seizure test; format: in vivo; details: ip, 400 mg/kg
# MES-induced seizures = assay: Maximal electroshock; format: in vivo; details: MES model, mouse, ip, 350 mg/kg
# How it was run: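 Male CF-1 mice, 8 per group per dose, received test compound ip as a suspension in 0.5% HPMC, 1 h before stimulation. Tetracaine (0.5%) in electrolyte was applied to the eyes. A 60 Hz, 50 mA alternating current was delivered through corneal electrodes […]. Animals without hindlimb tonic extension were scored protected. Results are given as N/F, and ED50 was calculated by probit analysis.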
# s.c. PTZ mouse model = assay: Subcutaneous pentylenetetrazole; format: in vivo; details: ip, 450 mg/kg, 1 h
# How it was run: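 Test compound was suspended in 0.5% HPMC and given ip to male CF-1 mice, 8 per group per dose. One hour later, 85 mg/kg PTZ was injected subcutaneously into the midline of the neck. Mice showing no spasms or twitching were scored protected.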
# [8] = tested on: motor impairment (mouse rotarod assay); assay: Behavioral toxicity in mice; format: in vivo; details: acute (~1h) observation period, dose up to 800 mg/kg
# Pharmacokinetics in mice = format: in vivo; details: Mus musculus, read-out: free EC50 in mice
# PAINS exclusion assay = format: physicochemical; details: up to 24 h
# [9] = tested on: recurrent epileptiform discharges (REDs) in brain slices from the kainite-induced status epilepticus model; assay: Spontaneous recurrent epileptiform discharges; details: brain slices in vitro
# [10] = Lethality and other treatment effects in mice seizure models; format: in vivo; details: CF-1, mouse, in vivo, intraperitoneal
# mice = assay: as above; format: in vivo; details: mice
# [11] = tested on: 6 Hz mouse seizure model at 22 mA; assay: 6 Hz 22 mA mouse seizure model; format: in vivo; details: up to 400 mg/kg
smiles,measurement,setting,value
C#CCNC1=CC(=O)c2ccccc2C1=O [2h],anti-seizure activity,[1],clear anti-seizure activity
same,seizure protection,[2],full protection
same,seizure protection,[3]; 6 Hz 44 mA mouse model,no longer protective; also recorded: did not show any protection
same,effect on ATP levels,[4],can increase ATP levels
same,stability in mouse serum,[5],no catabolic conversion
same,toxicity,zebrafish; 20 μM,no observable toxicity
"CC(C)CCNC1=CC(=O)c2ccccc2C1=O [3d, 2-(isopentylamino)naphthalene-1,4-dione]",toxicity in HT-22 cells (in words),HT-22 neuronal cells,do not display obvious toxicity; also recorded: does not show obvious toxicity
same,seizure protection,[6]; 400 mg/kg,full protection
same,ED50 value (EC50),[6]; time of test 1 h,152.7 mg/kg
same,seizure protection,[7],full protection
same,seizure protection,MES-induced seizures,full protection
same,animals protected,s.c. PTZ mouse model,6 out of 8
same,motor impairment (mouse rotarod assay),[8],does not show signs of major motor impairment
same,EC50,Pharmacokinetics in mice,~123 nM
same,reaction with 2-mercaptoethanol (Michael reaction),PAINS exclusion assay,does not react
same,effect on spontaneous REDs,[9],does not attenuate
same,LD50 at 24 h,[10],> 800 mg/kg
same,doses lethal in some animals,"mice; after electric stimulation, after 24h (data not shown)",greater than 500 mg/kg
same,other effects of treatment observed,mice; at time of treatment and ~1 h observation period (data not shown),writhing (abdominal constriction); also recorded: discolored urine and lethargy
"O=C1C=C(NCCC2CCC2)C(=O)c2ccccc21 [3l, 2-((2-cyclobutylethyl)amino)naphthalene-1,4-dione]",toxicity in HT-22 cells (in words),HT-22 neuronal cells,do not display obvious toxicity
same,seizure protection,[11],without full seizure protection
CC[C@@H](C(N)=O)N1CCCC1=O [Levetiracetam],6 Hz 44 mA ED50,[3]; 6 Hz 44 mA seizure model,over 1000 mg/kg
CC1=CC(=O)c2ccccc2C1=O [VK3],reaction with 2-mercaptoethanol (Michael reaction),PAINS exclusion assay,rapidly reacts
same,effect on ATP levels,[4],can increase ATP levels
same,lethal dose,zebrafish,7 µM
